One block for each compound: values may come before it.
Experiments:
[1] = test system: urinary glucose excretion; conditions: healthy subjects; cited from earlier work
Single ascending dose = type: in vivo, human; conditions: for Cmax / Tmax / k el / Vd/F / half-life: human, plasma, po; for k el: λz
Method in brief: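 Healthy Japanese men received a single oral dose (1–25 mg) or placebo with 200 mL water under fasting conditions. The 5 mg group was redosed preprandially 8 days later, followed by a standardized ~630 kcal meal. Plasma and urine were collected to 48 h (96 h at 15 and 25 mg) and assayed by HPLC–MS/MS (urine LLOQ 0.5 ng/mL). Analysis was noncompartmental: AUClast by trapezoidal rule, AUCinf extrapolated. Dose proportionality used a power model; food effect used preprandial/fasting geometric mean ratios with 90% CI (mixed model).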

[2] = 7-day multiple ascending dose; type: in vivo, human; conditions: for mean daily urinary luseogliflozin excretion rate (% of daily dose): Days 1–7, range; for mean urinary luseogliflozin excretion rate: Days 1–11 (96 h after the last administration); for AUC / AUC(0-inf): po
Method in brief: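 In healthy Japanese men, 5 or 10 mg/day or placebo was given orally for 7 days with 200 mL water just before breakfast, with a standardized ~630 kcal meal on Days 1 and 7. Heparin plasma was sampled to 12 h after the first dose, predose on Days 2–7, and to 96 h after the last dose. Plasma and urine were assayed by HPLC–MS/MS, and parameters derived noncompartmentally (AUCinf Day 1, AUC0–24 Day 7); accumulation was assessed by comparing these.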

[3] = test system: urinary glucose excretion; test: SAD study: urinary glucose excretion; type: in vivo, human
Method in brief: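 After a single oral fasting dose (1–25 mg) or placebo, urine was pooled over 24 h predose and over intervals from 0–2 to 24–48 h post-dose, extended to 96 h for 15 and 25 mg. Aliquots were kept at 4 °C, and glucose was measured on an automated analyzer. UGE (g) was computed per collection period and as 24-h cumulative.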

[4] = test system: urinary glucose excretion; test: MAD study: urinary glucose excretion; type: in vivo, human; conditions: for mean daily UGE (range): administration days 1–7
Method in brief: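 Subjects took 5 or 10 mg/day or placebo orally for 7 days before breakfast. Urine was pooled over 24 h predose, over 2-h intervals to 16 h and 16–24 h on Days 1 and 7, and every 24 h on other days through Day 14. Glucose was measured on an automated analyzer; daily and 24-h cumulative UGE (g) were derived. Groups were compared with placebo by ANCOVA, with baseline glucose as covariate.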

plasma glucose = test: Plasma glucose concentrations in the SAD and MAD studies; type: in vivo, human; conditions: healthy subjects, vs placebo
[5] = test system: healthy male Japanese subjects; test: Assessment of safety in the SAD and MAD studies; type: in vivo, human
SGLT2 = conditions: read-out: 50% inhibitory concentration (IC50) for SGLT2; cited from earlier work
SGLT1 = conditions: cited from earlier work
[6] = animal study; cited from earlier work
[7] = SAD, 5 mg, N = 8, estimated value (90% CI)
[8] = both studies (SAD 1–25 mg, MAD 5 or 10 mg/day 7 days)

SMILES: OC[C@H]1O[C@@H](c2ccc(F)c(Cc3cc4ccccc4s3)c2)[C@H](O)[C@@H](O)[C@@H]1O [ipragliflozin]
- maximum amount of daily UGE after multiple dose [1]: 50 to 55 g/day
- maximum amount of daily UGE after single dose [1]: approximately 70 g/day

- AUCinf ratio preprandial/fasting (Single ascending dose; [7]): 105 (101–110) %
- AUClast ratio preprandial/fasting (Single ascending dose; [7]): 105 (101–109) %
- C max ratio preprandial/fasting (Single ascending dose; [7]): 107 (89.9–127) %
- mean plasma concentration as % of C max (Single ascending dose; SAD, by 48 h after administration): 2–3%
- dose proportionality (Single ascending dose; SAD, dose range 1–25 mg): dose proportionality was observed
- mean urinary luseogliflozin excretion rate (% of each dose) (Single ascending dose; SAD, single administration, fasting, range over doses): 3.36–4.40%
- CL/F (Single ascending dose; SAD, single oral 1 mg, fasting, N = 3, mean ± SD): 3.02 ± 0.489 L/h
- CL/F (Single ascending dose; SAD, single oral 3 mg, fasting, N = 8, mean ± SD): 3.16 ± 0.744 L/h
- CL/F (Single ascending dose; SAD, single oral 5 mg, fasting, N = 8, mean ± SD): 2.80 ± 0.465 L/h
- CL/F (Single ascending dose; SAD, single oral 5 mg, preprandial, N = 8, mean ± SD): 2.64 ± 0.362 L/h
- CL/F (Single ascending dose; SAD, single oral 9 mg, fasting, N = 8, mean ± SD): 2.98 ± 0.326 L/h
- CL/F (Single ascending dose; SAD, single oral 15 mg, fasting, N = 8, mean ± SD): 2.99 ± 0.483 L/h
- CL/F (Single ascending dose; SAD, single oral 25 mg, fasting, N = 8, mean ± SD): 2.99 ± 0.436 L/h
- Cmax (Single ascending dose; 1 mg): 38.2 ± 4.86 ng/mL
- Tmax (Single ascending dose; 1 mg): 0.667 ± 0.289 h
- k el (Single ascending dose; 1 mg, SAD, single oral 1 mg, fasting, N = 3, mean ± SD): 1.85e-05 s⁻¹
- Cmax (Single ascending dose; 3 mg): 116 ± 24.6 ng/mL
- Tmax (Single ascending dose; 3 mg): 0.75 ± 0.267 h
- k el (Single ascending dose; 3 mg, SAD, single oral 3 mg, fasting, N = 8, mean ± SD): 2.11e-05 s⁻¹
- Cmax (Single ascending dose; 5 mg): 187 ± 27.3 ng/mL
- Tmax (Single ascending dose; 5 mg): 1.06 ± 0.496 h
- Vd/F (Single ascending dose; 5 mg): 38.9 ± 4.97 L
- half-life (Single ascending dose; 5 mg): 10.3 ± 1.02 h
- k el (Single ascending dose; 5 mg, SAD, single oral 5 mg, fasting, N = 8, mean ± SD): 2.01e-05 s⁻¹
- Cmax (Single ascending dose; 9 mg): 312 ± 45.2 ng/mL
- Tmax (Single ascending dose; 9 mg): 1.25 ± 0.598 h
- k el (Single ascending dose; 9 mg, SAD, single oral 9 mg, fasting, N = 8, mean ± SD): 1.96e-05 s⁻¹
- Vd/F (Single ascending dose; 15 mg): 60.5 ± 31 L
- half-life (Single ascending dose; 15 mg): 13.8 ± 5.76 h
- k el (Single ascending dose; 15 mg, SAD, single oral 15 mg, fasting, N = 8, mean ± SD): 1.57e-05 s⁻¹
- Vd/F (Single ascending dose; 25 mg): 54.7 ± 13.7 L
- k el (Single ascending dose; 25 mg, SAD, single oral 25 mg, fasting, N = 8, mean ± SD): 1.56e-05 s⁻¹
- Tmax (Single ascending dose; male): 0.667 to 2.25 h
- half-life (Single ascending dose; male): 9.23 to 13.8 h
- Vd/F (Single ascending dose; male, 1 mg): 45.3 ± 6.88 L
- half-life (Single ascending dose; male, 1 mg): 10.4 ± 0.552 h
- Vd/F (Single ascending dose; male, 3 mg): 41.4 ± 7.17 L
- half-life (Single ascending dose; male, 3 mg): 9.23 ± 0.95 h
- Cmax (Single ascending dose; male, 5 mg): 205 ± 53.5 ng/mL
- Tmax (Single ascending dose; male, 5 mg): 0.75 ± 0.535 h
- Vd/F (Single ascending dose; male, 5 mg): 38.7 ± 4.11 L
- half-life (Single ascending dose; male, 5 mg): 9.72 ± 1.17 h
- Vd/F (Single ascending dose; male, 9 mg): 42.4 ± 5.4 L
- Cmax (Single ascending dose; male, 15 mg): 544 ± 143 ng/mL
- Cmax (Single ascending dose; male, 25 mg): 721 ± 123 ng/mL
- mean daily urinary luseogliflozin excretion rate (% of daily dose) ([2]; MAD, 5 mg): 3.74–4.69%
- mean urinary luseogliflozin excretion rate ([2]; MAD, 5 mg): 4.58%
- CL/F ([2]; MAD, 5 mg/day oral before breakfast, Day 1, N = 8, mean ± SD): 2.72 ± 0.648 L/h
- CL/F ([2]; MAD, 5 mg/day oral before breakfast, Day 7, N = 8, mean ± SD): 2.61 ± 0.537 L/h
- mean daily urinary luseogliflozin excretion rate (% of daily dose) ([2]; MAD, 10 mg): 3.58–4.23%
- mean urinary luseogliflozin excretion rate ([2]; MAD, 10 mg): 4.12%
- CL/F ([2]; MAD, 10 mg/day oral before breakfast, Day 1, N = 8, mean ± SD): 3.05 ± 0.628 L/h
- CL/F ([2]; MAD, 10 mg/day oral before breakfast, Day 7, N = 8, mean ± SD): 3.00 ± 0.612 L/h
- accumulation potential ([2]; MAD, 7 days, AUCinf Day 1 vs AUCτ Day 7): No accumulation potential
- trough concentrations, steady state ([2]; MAD, value just before each administration): reached a steady state by Day 7
- AUC ([2]; human, plasma, 5 mg/day): 1980 ng·h/mL
- AUC(0-inf) ([2]; human, plasma, 5 mg/day): 1930 ng·h/mL
- AUC ([2]; human, plasma, 10 mg/day): 3470 ng·h/mL
- AUC(0-inf) ([2]; human, plasma, 10 mg/day): 3430 ng·h/mL
- half-life ([2]; male, human, plasma, oral, mean T 1/2 after 7-day repeat administration (range), MAD, 5 and 10 mg/day, Day 7): 9.14 to 10.7 h
SMILES: CCOc1ccc(Cc2cc([C@@H]3S[C@H](CO)[C@@H](O)[C@H](O)[C@H]3O)c(OC)cc2C)cc1 [luseogliflozin, (1S)-1,5-anhydro-1-[5-(4-ethoxybenzyl)-2-methoxy-4-methylphenyl]-1-thio-D-glucitol]
- effect of food on pharmacokinetics (Single ascending dose; SAD, 5 mg preprandial vs fasting): food had little effect on luseogliflozin pharmacokinetics
- increase in 24-h UGE between 1 and 5 mg [3]: 2.7 fold
- increase in 24-h UGE from 5 to 25 mg [3]: 1.4 fold
- maximum of mean UGE for 24 h [3]: approximately 70 g
- mean UGE for 24 h after administration ([3]; 1 mg): 18.9 g
- mean UGE from 24 to 48 h after administration ([3]; 1 mg): 2.53 g
- mean UGE for 24 h after administration ([3]; 3 mg): 36.8 g
- mean UGE from 24 to 48 h after administration ([3]; 3 mg): 12.5 g
- mean UGE for 24 h after administration ([3]; 5 mg): 50.2 g
- mean UGE from 24 to 48 h after administration ([3]; 5 mg): 21.3 g
- mean UGE for 24 h after administration ([3]; 9 mg): 54.3 g
- mean UGE from 24 to 48 h after administration ([3]; 9 mg): 37.5 g
- mean UGE for 24 h after administration ([3]; 15 mg): 60.7 g
- mean UGE from 24 to 48 h after administration ([3]; 15 mg): 48.4 g
- mean UGE for 24 h after administration ([3]; 25 mg): 70.9 g
- mean UGE from 24 to 48 h after administration ([3]; 25 mg): 62.7 g
- mean daily UGE on Day 7 ([4]; 5 mg): 58.0 g
- mean daily UGE (range) ([4]; 5 mg): 57.2 to 65.5 g
- mean daily UGE on Day 7 ([4]; 10 mg): 62.7 g
- mean daily UGE (range) ([4]; 10 mg): 62.7 to 76.9 g
- mean daily UGE after the last administration ([4]; both 5 and 10 mg doses): about 60 g
- effect on fasting plasma glucose levels (plasma glucose): did not produce clinically significant decreases in fasting plasma glucose levels
- changes in renal function test values, blood and urine electrolytes, body weight, vital signs, electrocardiography ([5]; MAD): no clinically significant changes
- severity of AEs ([5]; MAD): mild and reversible
- AE diarrhoea ([5]; MAD, 10 mg): 1 subject
- AE occult blood positive ([5]; MAD, 10 mg): 1 subject
- subjects with AEs ([5]; MAD, 16 subjects received luseogliflozin): 2 subjects
- Escherichia coli and Klebsiella oxytoca in urine ([5]; MAD, after drug administration): less than 10^3 colony forming units/mL
- changes in renal function test values, blood and urine electrolytes ([5]; SAD): no clinically significant changes
- severity of AEs ([5]; SAD): mild, reversible, and did not appear to be dose-related
- AE occult blood positive ([5]; SAD, 3 mg): 2 subjects
- AE beta 2 microglobulin urine increased ([5]; SAD, 9 mg): 1 subject
- AE diarrhoea ([5]; SAD, 25 mg): 1 subject
- AE urethritis ([5]; SAD, 25 mg): 1 subject
- subjects with AEs ([5]; SAD, 43 subjects received luseogliflozin): 7 subjects
- hypoglycemia [5, 8]: no cases of hypoglycemia
- serious AEs or AEs leading to discontinuation [5, 8]: no serious AEs or AEs leading to discontinuation were observed
- IC50 (SGLT2): 2.26 nM
- selectivity: SGLT2 IC50 lower than IC50 for SGLT1 (SGLT1): 1,765 fold
- concentration in the kidney vs plasma [6]: higher concentration in the kidney than in the plasma

SMILES: OC[C@H]1O[C@@H](c2ccc(Cl)c(Cc3ccc(O[C@H]4CCOC4)cc3)c2)[C@H](O)[C@@H](O)[C@@H]1O [empagliflozin]
- maximum amount of daily UGE after multiple dose [1]: 50 to 55 g/day
- maximum amount of daily UGE after single dose [1]: approximately 70 g/day

SMILES: Cc1ccc([C@@H]2O[C@H](CO)[C@@H](O)[C@H](O)[C@H]2O)cc1Cc1ccc(-c2ccc(F)cc2)s1 [canagliflozin]
- maximum amount of daily UGE after multiple dose [1]: 50 to 55 g/day
- maximum amount of daily UGE after single dose [1]: approximately 70 g/day

SMILES: CCOc1ccc(Cc2cc([C@@H]3O[C@H](CO)[C@@H](O)[C@H](O)[C@H]3O)ccc2Cl)cc1 [dapagliflozin]
- maximum amount of daily UGE after multiple dose [1]: 50 to 55 g/day
- maximum amount of daily UGE after single dose [1]: approximately 70 g/day
